Shown are actives, neighbours in structure and some others; about 3.5% of the full set was active somewhere.
RGS4 pot – potentiators or activators of RGS4. HEK293 M3R/inducible RGS4, carbachol calcium flux Fluo4; stronger effect = lower value. B-score at 10 µM. 310,000 tested, 0.92% active;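 active means B-score of the integrated calcium signal more than 4 SD below the library mean, with starting fluorescence not abnormally high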;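 further: negative B-score means reduced calcium response which marks RGS4 activation or potentiation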
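System: HEK293 FlpIn-TREx cells, stable M3R, doxycycline-inducible RGS4. Timing: overnight RGS4 induction, 30 min dye load 37 °C, 20 min compound RT. Also added: carbachol, ECmax concentration. Measured by: Fluo4 fluorescence kinetic imaging of calcium. Evaluation: integrated calcium ratio converted to B score.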
MrgX1 antagonist – blocks BAM8-22 activation of human MrgX1 receptor; MRGX1-HEK293 calcium flux, Fluo-4, BAM8-22 antagonism; stronger effect = lower value; B-score at 10 µM; 310,000 tested, 1.3% active;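 active means calcium-response B-score plate-corrected more than 3 library SD below zero, starting fluorescence within 5 deviations, no agonist response on first addition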;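 further: peak minus trough fluorescence over baseline after final BAM8-22 challenge near maximal dose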
Target sequence (Q96LB2 whole entry, looked up): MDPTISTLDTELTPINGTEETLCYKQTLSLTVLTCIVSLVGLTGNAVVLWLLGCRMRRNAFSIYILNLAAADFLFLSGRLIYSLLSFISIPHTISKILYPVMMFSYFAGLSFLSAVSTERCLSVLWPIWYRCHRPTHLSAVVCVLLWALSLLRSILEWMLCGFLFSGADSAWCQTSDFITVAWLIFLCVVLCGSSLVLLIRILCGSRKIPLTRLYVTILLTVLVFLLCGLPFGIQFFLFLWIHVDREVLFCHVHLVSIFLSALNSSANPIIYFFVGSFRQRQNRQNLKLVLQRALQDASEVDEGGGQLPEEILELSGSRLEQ
RGS4 inh – inhibitors of human RGS4. P49798. HEK293 M3R/RGS4 inducible, Fluo-4 calcium flux; stronger effect = higher value; triggered by carbachol at its EC20. B-score at 10 µM. 310,000 tested, 0.45% active. AID 463165;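 active means B-score, a plate-corrected calcium signal, over three deviations above library mean, with baseline fluorescence within five deviations of library mean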;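 further: RGS4 expression induced by doxycycline in cells with stable M3 receptor; B-score is computed from the integrated fluorescence ratio over baseline after carbachol; higher B-score means a larger calcium signal and so more RGS4 inhibition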
Target sequence (P49798 whole entry, looked up): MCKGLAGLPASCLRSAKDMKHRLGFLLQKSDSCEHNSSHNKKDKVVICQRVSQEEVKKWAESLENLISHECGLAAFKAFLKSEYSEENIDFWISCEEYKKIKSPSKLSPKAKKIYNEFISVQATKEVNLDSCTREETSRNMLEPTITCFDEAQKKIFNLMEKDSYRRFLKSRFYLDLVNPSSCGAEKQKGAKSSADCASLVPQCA
MrgX1 agonist – activates human MrgX1 receptor signaling; MrgX1-HEK293 cells, Fluo-4 calcium fluorescence, agonist mode; stronger effect = higher value; B-score at 10 µM; 310,000 tested, 0.44% active; AID 588627;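 active means calcium response B-score plate-corrected fluorescence ratio at least 3 library SD, with starting fluorescence B-score inside 5 SD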
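System – MrgX1-expressing HEK293 cells · Incubation – cells plated overnight, dye loaded 0.5 h 37 °C, 0.5 h room temperature · Technique – kinetic Fluo-4 NW fluorescence of intracellular calcium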
MrgX1 PAM – human MrgX1 positive allosteric modulation, primary screen. Q96LB2. MrgX1-HEK293, Fluo-4 calcium flux, FDSS; stronger effect = higher value. B-score at 10 µM. 310,000 tested, 0.63% active;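 active means plate-corrected calcium response at least 3 library SD above typical, normal starting fluorescence, not activating the receptor alone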;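 further: compound read alongside a low EC10 to EC30 dose of BAM8-22 agonist; peak minus trough fluorescence over baseline measured at the second addition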
RGS4 act valid – RGS4 activation, validation assay. 1,100 tested, 89% active. inhibition, % at 10 µM. HEK293 M3R/RGS4 inducible, carbachol calcium flux Fluo4. shares compounds with RGS4 pot;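 active means inhibition above 3 SD of the buffer control wells, cut at about 41% in these data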;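 further: signal is the integrated peak-minus-minimum Fluo4 fluorescence over baseline ratio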
M3R Ca counter – activity in cells without induced RGS4 expression; shares compounds with RGS4 pot; HEK293 M3R non-induced RGS4, Fluo4 calcium flux; after carbachol challenge at its EC90; inhibition, % at 10 µM; 1,100 tested, 82% active;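 active means inhibition exceeding 3 SD of buffer-only control wells, cut at about 26% in these data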;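 further: percent drop in integrated peak-minus-baseline over baseline Fluo4 ratio after carbachol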
Large screens that a line does not name were inactive (follow-up assays come after a bar, where shown).

NCCC(=O)N1c2ccccc2Sc2ccccc21	none
CCOCC(=O)Nc1ccc(S(=O)(=O)Nc2nccs2)cc1	none
Cc1ccccc1NC(=O)c1cccc2nc3ccccc3nc12	RGS4 pot -7.8 | RGS4 act valid 86 | M3R Ca counter 59
C/C(=N\OCC(=O)Nc1ccccc1C(=O)O)c1cccs1	none
CCCCOc1ccc(C(O)C(CN2CCCCC2)c2ccccc2)cc1 (configuration not stated)	RGS4 pot -7.6 | RGS4 act valid 58 | M3R Ca counter 84
O=S(=O)(Nc1ccc(Cl)cc1)c1ccc(N2CCOCC2)c(NC(=S)NC2CC2)c1	RGS4 pot -12 | RGS4 act valid inactive | M3R Ca counter inactive
CC(C)CCN1C(=O)c2cccc3c(N)ccc(c23)C1=O	RGS4 pot -7.8 | RGS4 act valid 99 | M3R Ca counter 95
Cc1nn(-c2ccc(N3CCCCC3)nn2)c(C)c1CCC(=O)Nc1ccc(F)c(F)c1	RGS4 pot -8.5 | RGS4 act valid 64 | M3R Ca counter 49
Cc1ccc(C)c(-c2cc(C(=O)Nc3nccs3)c3ccccc3n2)c1	RGS4 pot -7.7 | RGS4 act valid 68 | M3R Ca counter inactive
Brc1cccc(-c2cnc3n2CCCCC3)c1	RGS4 pot -7.9 | RGS4 act valid 84 | M3R Ca counter 56
O=C(NCCN1CCOCC1)N1c2ccccc2Sc2ccccc21	RGS4 pot -11 | RGS4 act valid 83 | M3R Ca counter 54
COc1ccc(OC)c(/C=C2\SC(=S)N(Cc3cccnc3)C2=O)c1	none
O=C(O)C1CCN(c2nc(-c3ccccc3)nc3c2oc2ccccc23)CC1	none
COc1ccc(NC(=O)NCCCCc2ccccc2)c(OC)c1	none
CC(=O)Nc1ccc(CN2CCCC(C(=O)c3ccc(C(F)(F)F)cc3)C2)cc1 (configuration not stated)	RGS4 pot -10 | RGS4 act valid 72 | M3R Ca counter 84
Cc1cc(NC(=O)c2cnn3c(C(F)(F)F)cc(-c4ccccc4)nc23)no1	RGS4 pot -10 | RGS4 act valid 94 | M3R Ca counter 74
O=S(=O)(c1cccc2cccnc12)N1CCCCC1	none
O=C(COC(=O)Cc1cccs1)NCc1ccc(F)cc1	none
CCOC(=O)c1[nH]c2ccc(Br)cc2c1NC(=O)CCN1CCC(C)CC1	none
COc1cc(-c2cc(=O)c3c(O)c(OC)c(OC)cc3o2)cc(OC)c1O	RGS4 pot -8.3 | RGS4 act valid inactive | M3R Ca counter inactive
CCN(CC(=O)Nc1ccc2c(c1)OCCO2)C(=O)/C=C/c1ccccc1	none
CCCc1nc(SCC(=O)N2CCCCCC2)c2c(=O)n(C)c(=O)n(C)c2n1	none
COc1ccc(-c2nnc(SCc3ccccn3)n2C)cc1	none
Cc1cc(C(C)(C)C)c(O)c(C(C)(C)C)c1	none
O=C(CNc1ccccc1)c1ccc([N+](=O)[O-])cc1	RGS4 pot -11 | RGS4 act valid 76 | M3R Ca counter 84
CCN(c1ccccc1)S(=O)(=O)c1ccc(Cl)c(NC(=O)CN2C(=O)NC3(CCCC3)C2=O)c1	none
Oc1ccc2ccccc2c1/C=N/Nc1ccccc1	none
c1ccc(Cn2c(-c3ccccc3)c[n+]3c2SCCC3)cc1	RGS4 pot -11 | RGS4 act valid 92 | M3R Ca counter 89
Cc1cc(C(=O)Nc2ncn[nH]2)ccc1[N+](=O)[O-]	none
Cc1ccc(N(CCC#N)C(=O)COC(=O)c2ccccc2SCC(=O)N2CCCC2)cc1	none
CC(C)c1ccc(NC(=O)C2CSC3(C)CCC(=O)N23)cc1 (configuration not stated)	none
CN1CCCN(C(=O)CC(c2ccccc2)c2ccccc2)CC1	RGS4 pot -8.1 | RGS4 act valid 88 | M3R Ca counter 47
CCOC(=O)[C@@H]1[C@H]2COc3ccc(Br)cc3[C@H]2N2C(=O)N(c3ccc(F)cc3)C(=O)[C@]12C	none
COc1ccc(CCN2CC(C(=O)NCCc3cn[nH]c3)CCC2=O)cc1 (configuration not stated)	none
CCOCCN1CCN(C2c3ccccc3CSc3ccccc32)CC1 (configuration not stated)	RGS4 pot -13 | RGS4 act valid 92 | M3R Ca counter 90
COCCN1CCN(C(=O)c2cc(COc3cc(C)ccc3C)on2)CC1	none
COc1ccccc1C(CNC(=O)C(C)(C)Oc1ccc(Cl)cc1)N1CCCC1 (configuration not stated)	RGS4 pot -8.8 | RGS4 act valid 90 | M3R Ca counter 26
C=C(C)CSc1nc2sc3c(c2c(=O)n1C1CCCCC1)CCN(C)C3	RGS4 pot -7.8 | RGS4 act valid 93 | M3R Ca counter 86
CC(C)(c1ccccc1)c1ccc(OCCn2cnc3ccccc3c2=O)cc1	RGS4 pot -8.8 | RGS4 act valid 90 | M3R Ca counter 58
CCn1c2ccccc2c2cc(/C=N/n3c(-c4cc(C)[nH]n4)n[nH]c3=S)ccc21	RGS4 pot -7.8 | RGS4 act valid 70 | M3R Ca counter 42
CCOc1ccc(Br)cc1CC(=O)O	none
CCCCN(CC)CCNC(=O)c1cc2c(-c3ccc(Cl)cc3)nn(C)c2s1	RGS4 pot -8.9 | RGS4 act valid 72 | M3R Ca counter 57
CCNC(=O)NC1c2ccccc2CSc2ccccc21 (configuration not stated)	none
Cc1ccccc1C(=NCCCN(C)C)c1ccccc1C	RGS4 pot -9.3 | RGS4 act valid 88 | M3R Ca counter 56
Cc1cc(NC(=O)CSc2nnnn2-c2ccc(C)c(Cl)c2)no1	none
COc1ccc(C(CNc2nc(-c3cccnc3)nc3ccccc23)N(C)C)cc1 (configuration not stated)	RGS4 pot -9.3 | RGS4 act valid 60 | M3R Ca counter 84
COc1cccc(-c2csc(N3CCN(C(=S)NCC(C)C)CC3)n2)c1	RGS4 pot -7.7 | RGS4 act valid 80 | M3R Ca counter 56
